From ChEMBL document CHEMBL2074359, “Structural requirements for determining the substrate affinity of peptide transporters PEPT1 and PEPT2” (Pflugers Arch, 2000)
pKi: −log10 of the molar value. Peptide text beside a SMILES is read from it.

Tests used:
[1] = target: T1, Solute carrier family 15 member 2 (Rattus norvegicus, UniProt Q63424); test: TP_TRANSPORTER: inhibition of Gly-Sar uptake in PEPT2-expressing LLC-PK1 cells; assay type: functional, cell-based
T1 sequence (Q63424 whole entry): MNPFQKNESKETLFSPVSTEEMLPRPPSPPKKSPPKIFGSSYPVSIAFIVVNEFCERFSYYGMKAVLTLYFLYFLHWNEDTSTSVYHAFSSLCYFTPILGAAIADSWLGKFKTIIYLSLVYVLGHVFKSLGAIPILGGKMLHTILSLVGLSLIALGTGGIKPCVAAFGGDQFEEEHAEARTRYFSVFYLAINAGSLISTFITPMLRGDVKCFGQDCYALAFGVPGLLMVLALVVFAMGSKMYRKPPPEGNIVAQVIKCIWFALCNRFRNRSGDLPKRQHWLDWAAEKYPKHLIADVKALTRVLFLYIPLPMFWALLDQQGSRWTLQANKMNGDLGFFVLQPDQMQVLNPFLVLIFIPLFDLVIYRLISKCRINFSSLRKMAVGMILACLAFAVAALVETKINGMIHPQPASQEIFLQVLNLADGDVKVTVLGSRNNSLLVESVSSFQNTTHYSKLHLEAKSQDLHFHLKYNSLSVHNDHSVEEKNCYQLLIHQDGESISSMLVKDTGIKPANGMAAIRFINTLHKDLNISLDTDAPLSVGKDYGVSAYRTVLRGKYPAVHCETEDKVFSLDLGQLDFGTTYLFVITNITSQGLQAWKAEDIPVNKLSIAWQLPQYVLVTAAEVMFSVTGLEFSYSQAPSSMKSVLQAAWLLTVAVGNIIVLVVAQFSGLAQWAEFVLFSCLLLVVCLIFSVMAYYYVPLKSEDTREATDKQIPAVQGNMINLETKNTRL
Outline: (§1)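 LLC-PK1 cells stably carrying rat PEPT2 cDNA, grown 6 days in DMEM with 10% FBS. Monolayers were incubated 15 min at 37°C with [14C]glycylsarcosine (20 µM, pH 6.0) alone or with inhibitor, mostly 1–10000 µM. Uptake was normalized to Bradford protein, with control as 100%. IC50 came from nonlinear regression and Ki from Cheng–Prusoff. Two monolayers per concentration, four for control.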

[2] = target: T2, Solute carrier family 15 member 1 (Rattus norvegicus, UniProt P51574); test: TP_TRANSPORTER: inhibition of Gly-Sar uptake in PEPT1-expressing LLC-PK1 cells; assay type: functional, cell-based
T2 sequence (P51574 whole entry): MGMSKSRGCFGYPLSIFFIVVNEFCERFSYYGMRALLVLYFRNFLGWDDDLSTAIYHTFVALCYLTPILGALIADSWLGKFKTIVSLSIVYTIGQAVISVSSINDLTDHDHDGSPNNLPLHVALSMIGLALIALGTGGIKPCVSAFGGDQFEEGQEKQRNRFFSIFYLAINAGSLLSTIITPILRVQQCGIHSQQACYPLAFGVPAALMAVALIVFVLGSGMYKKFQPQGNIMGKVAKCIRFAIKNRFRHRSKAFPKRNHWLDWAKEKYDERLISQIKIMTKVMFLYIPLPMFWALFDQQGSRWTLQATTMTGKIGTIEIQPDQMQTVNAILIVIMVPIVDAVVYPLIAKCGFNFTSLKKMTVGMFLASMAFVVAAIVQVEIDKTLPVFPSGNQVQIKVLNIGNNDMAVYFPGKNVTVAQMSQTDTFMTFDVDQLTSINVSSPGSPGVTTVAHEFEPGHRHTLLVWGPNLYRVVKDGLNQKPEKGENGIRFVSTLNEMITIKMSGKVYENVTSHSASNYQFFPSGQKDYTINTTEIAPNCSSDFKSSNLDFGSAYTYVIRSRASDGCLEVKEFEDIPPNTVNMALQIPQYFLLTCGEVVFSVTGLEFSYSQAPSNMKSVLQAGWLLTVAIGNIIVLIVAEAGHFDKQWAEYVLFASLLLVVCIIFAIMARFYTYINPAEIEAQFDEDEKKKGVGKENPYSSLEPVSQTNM
Outline: as §1, with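 “PEPT1” for “PEPT2”, “10–20000” for “1–10000”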

A pKi [1] of 3.82 and a pKi [2] of 3.00 were found for N[C@@H](CC(=O)O)C(=O)N[C@@H](CC(=O)O)C(=O)O (H-Asp-Asp-OH) in this work.

A pKi [1] of 4.77 and a pKi [2] of 3.82 were found for CSCC[C@H](N)C(=O)N[C@@H](C)C(=O)O (H-Met-Ala-OH) in this work.

A pKi [1] of 5.22 and a pKi [2] of 3.96 were found for CC(C)C[C@H](NC(=O)CN)C(=O)O in this work.

A pKi [1] of 3.64 and a pKi [2] of 2.66 were found for NCC(=O)CCC(=O)O [AMINOLEVULINIC ACID] in this work.

A pKi [1] of 4.38 and a pKi [2] of 3.07 were found for NCC(=O)NCC(=O)O (H-Gly-Gly-OH) in this work.

A pKi [1] of 4.68 and a pKi [2] of 3.04 were found for NCCCC[C@H](N)C(=O)NCC(=O)O (H-Lys-Gly-OH) in this work.

A pKi [1] of 4.18 and a pKi [2] of 2.10 were found for NCCC(=O)N[C@@H](Cc1cnc[nH]1)C(=O)O [CARNOSINE] in this work.

A pKi [1] of 4.02 and a pKi [2] of 2.10 were found for NCCCC[C@H](NC(=O)[C@@H](N)CCCCN)C(=O)O in this work.

A pKi [1] of 4.34 and a pKi [2] of 3.08 were found for N[C@@H](CC(=O)O)C(=O)NCC(=O)O (H-Asp-Gly-OH) in this work.

A pKi [1] of 4.22 and a pKi [2] of 3.52 were found for NCC(=O)N[C@@H](CC(=O)O)C(=O)O (H-Gly-Asp-OH) in this work.

A pKi [1] of 5.10 and a pKi [2] of 3.77 were found for NCC(=O)N[C@@H](Cc1ccccc1)C(=O)O (H-Gly-Phe-OH) in this work.

A pKi [1] of 2.70 and a pKi [2] of 1.89 were found for O=C(O)CNC(=O)[C@@H]1CCCN1 (H-Pro-Gly-OH) in this work.

A pKi [1] of 3.68 and a pKi [2] of 2.66 were found for NCCCC[C@H](NC(=O)CN)C(=O)O (H-Gly-Lys-OH) in this work.

A pKi [1] of 4.41 and a pKi [2] of 2.85 were found for NCC(=O)N[C@@H](Cc1c[nH]cn1)C(=O)O (H-Gly-His-OH) in this work.

A pKi [1] of 4.74 and a pKi [2] of 2.82 were found for CC(C)C[C@H](NC(=O)[C@@H](O)[C@H](N)Cc1ccccc1)C(=O)O [UBENIMEX] in this work.

A pKi [1] of 4.54 and a pKi [2] of 4.21 were found for C[C@H](N)C(=O)Nc1ccc([N+](=O)[O-])cc1 in this work.

A pKi [1] of 4.85 and a pKi [2] of 3.68 were found for NCC(=O)N[C@@H](Cc1ccc(O)cc1)C(=O)O (H-Gly-Tyr-OH) in this work.

A pKi [1] of 5.10 and a pKi [2] of 3.72 were found for CC(C)C[C@H](NC(=O)CN)C(=O)N[C@@H](Cc1ccc(O)cc1)C(=O)O (H-Gly-Leu-Tyr-OH) in this work.

A pKi [1] of 1.55 and a pKi [2] of less than 1.30 were found for N[C@@H](CC(=O)NCC(=O)O)C(=O)O in this work.

A pKi [1] of 2.00 and a pKi [2] of 1.62 were found for CSCC[C@H](NC=O)C(=O)N[C@@H](C)C(=O)O (HELM PEPTIDE1{[O=C[*:2]].M.A}$$$$V2.0) in this work.

A pKi [1] of 4.54 and a pKi [2] of 3.21 were found for NCC(=O)NCC(=O)N[C@@H](Cc1ccccc1)C(=O)O (H-Gly-Gly-Phe-OH) in this work.

A pKi [1] of 5.15 and a pKi [2] of 3.66 were found for N[C@@H](Cc1ccccc1)C(=O)NCC(=O)O (H-Phe-Gly-OH) in this work.

A pKi [1] of 2.66 and a pKi [2] of 1.89 were found for CNCC(=O)NCC(=O)O in this work.

A pKi [1] of 5.15 and a pKi [2] of 2.85 were found for NCC(=O)N[C@@H](Cc1c[nH]c2ccccc12)C(=O)O (H-Gly-Trp-OH) in this work.

A pKi [1] of 2.10 and a pKi [2] of 2.36 were found for NCCCCCCCC(=O)O in this work.

A pKi [1] of 4.66 and a pKi [2] of 3.57 were found for NCC(=O)N[C@@H](CC(N)=O)C(=O)O (H-Gly-Asn-OH) in this work.

A pKi [1] of 3.80 and a pKi [2] of 2.89 were found for NCC(=O)NCC(=O)NCC(=O)O [GLYCYLGLYCYLGLYCINE] in this work.
